# Test results from ChEMBL document CHEMBL4196237, “Heterocoumarins Are Selective Carbonic Anhydrase IX and XII Inhibitors with Cytotoxic Effects against Cancer Cells Lines” (ACS Med Chem Lett, 2018).
# The source made the active and inactive calls. No cut-off for these calls is given here.
# Legend:
# Carbonic anhydrase 9 = Carbonic anhydrase 9 (Homo sapiens, UniProt Q16790); test: Inhibition of recombinant human carbonic anhydrase 9 incubated 15 mins prior to testing by CO2 hydration based stopped-flow assay
# Carbonic anhydrase 1 = Carbonic anhydrase 1 (Homo sapiens, UniProt P00915); test: Inhibition of recombinant human carbonic anhydrase 1 incubated 6 h prior to testing by CO2 hydration based stopped-flow assay
# Sequence of Carbonic anhydrase 1 (P00915 whole entry): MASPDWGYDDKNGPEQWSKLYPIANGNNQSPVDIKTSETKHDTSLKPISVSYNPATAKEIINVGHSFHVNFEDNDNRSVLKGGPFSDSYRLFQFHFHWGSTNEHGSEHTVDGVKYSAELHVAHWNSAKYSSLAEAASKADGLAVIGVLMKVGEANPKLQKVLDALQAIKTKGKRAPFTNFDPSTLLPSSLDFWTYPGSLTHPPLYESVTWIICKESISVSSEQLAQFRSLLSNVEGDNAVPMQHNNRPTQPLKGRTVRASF
# Carbonic anhydrase 2 = Carbonic anhydrase 2 (Homo sapiens, UniProt P00918); test: Inhibition of recombinant human carbonic anhydrase 2 incubated 6 h prior to testing by CO2 hydration based stopped-flow assay
# Carbonic anhydrase 12 [1] = molecular target: T1, Carbonic anhydrase 12 (Homo sapiens, UniProt O43570); test: Inhibition of recombinant human carbonic anhydrase 12 incubated 15 mins prior to testing by CO2 hydration based stopped-flow assay
# T1 sequence (O43570 whole entry): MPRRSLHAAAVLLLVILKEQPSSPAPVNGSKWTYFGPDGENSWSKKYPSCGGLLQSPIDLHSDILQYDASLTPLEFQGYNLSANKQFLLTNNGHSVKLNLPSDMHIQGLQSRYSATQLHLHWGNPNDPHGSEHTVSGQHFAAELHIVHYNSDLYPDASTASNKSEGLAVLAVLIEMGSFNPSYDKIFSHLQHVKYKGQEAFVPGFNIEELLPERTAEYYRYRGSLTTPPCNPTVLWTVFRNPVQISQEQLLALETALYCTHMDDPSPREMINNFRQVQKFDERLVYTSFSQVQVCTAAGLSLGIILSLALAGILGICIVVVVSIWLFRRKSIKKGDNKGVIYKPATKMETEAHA
# PC-3 [2] = test: Cytotoxicity against human PC3 cells assessed as cell viability at 300 uM after 48 hrs under normoxic conditions by MTT assay relative to control; format: functional; conditions: PC-3, 48 h, read-out: Activity
# In short: (§1)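 PC3 human prostate cancer cells incubated 48 h with compound at a range of concentrations, under normoxia or under hypoxia (1% O2). Viability is expressed relative to control, with significance tested against control at p < 0.05, 0.01 and 0.001.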
# PC-3 [3] = test: Cytotoxicity against human PC3 cells assessed as cell viability at 300 uM after 48 hrs under hypoxic conditions by MTT assay relative to control; format: functional; conditions: PC-3, 48 h, read-out: Activity; in short: as §1
# MDA-MB-231 [4] = test: Cytotoxicity against human MDA-MB-231 cells assessed as reduction in cell viability at 300 uM after 48 hrs under normoxic conditions by MTT assay relative to control; format: functional
# MDA-MB-231 [5] = test: Cytotoxicity against human MDA-MB-231 cells assessed as reduction in cell viability at 30 uM after 48 hrs under hypoxic conditions by MTT assay relative to control; format: functional
# MDA-MB-231 [6] = test: Cytotoxicity against human MDA-MB-231 cells assessed as reduction in cell viability at 300 uM after 48 hrs under hypoxic conditions by MTT assay relative to control; format: functional
# PC-3 [7] = test: Cytotoxicity against human PC3 cells assessed as cell viability at 30 uM after 48 hrs under normoxic conditions by MTT assay relative to control; format: functional; conditions: PC-3, 48 h, read-out: Activity; in short: as §1
# PC-3 [8] = test: Cytotoxicity against human PC3 cells assessed as cell viability at higher concentration after 48 hrs under normoxic conditions by MTT assay relative to control; format: functional; in short: as §1
# PC-3 [9] = test: Cytotoxicity against human PC3 cells assessed as cell viability at 30 uM after 48 hrs under hypoxic conditions by MTT assay relative to control; format: functional; conditions: PC-3, 48 h, read-out: Activity; in short: as §1
# PC-3 [10] = test: Cytotoxicity against human PC3 cells assessed as cell viability at 100 to 300 uM after 48 hrs under hypoxic conditions by MTT assay relative to control; format: functional; in short: as §1
# MDA-MB-231 [11] = test: Cytotoxicity against human MDA-MB-231 cells assessed as reduction in cell viability at 30 uM after 48 hrs under normoxic conditions by MTT assay relative to control; format: functional
# MDA-MB-231 [12] = test: Cytotoxicity against human MDA-MB-231 cells assessed as reduction in cell viability at 1 to 300 uM after 48 hrs under hypoxic conditions by MTT assay; format: functional, cell-based
# Carbonic anhydrase 12 [13] = molecular target: T1, Carbonic anhydrase 12; test: Inhibition of recombinant human carbonic anhydrase 12 incubated 6 h prior to testing by CO2 hydration based stopped-flow assay
# PC-3 [14] = test: Cytotoxicity against human PC3 cells assessed as reduction in cell viability at 1 to 300 uM after 48 hrs under normoxic conditions by MTT assay; format: functional, cell-based; in short: as §1
# PC-3 [15] = test: Cytotoxicity against human PC3 cells assessed as reduction in cell viability at 1 to 300 uM after 48 hrs under hypoxic conditions by MTT assay; format: functional, cell-based; in short: as §1
# MDA-MB-231 [16] = test: Cytotoxicity against human MDA-MB-231 cells assessed as reduction in cell viability at 1 to 300 uM after 48 hrs under normoxic conditions by MTT assay; format: functional, cell-based
SMILES,Ki (Carbonic anhydrase 9) [nM],Ki (Carbonic anhydrase 1) [nM],Ki (Carbonic anhydrase 2) [nM],further results
O=c1ccc2cccc(F)c2[nH]1,58.8,> 10000,> 10000,
Cn1c(=[Se])ccc2ccccc21,172,> 10000,> 10000,Ki (Carbonic anhydrase 12 [1]): 86.4 nM
O=c1ccc2ccccc2[se]1,26.3,> 10000,> 10000,viability at 300 µM (PC-3 [2]): 68%; viability at 300 µM (PC-3 [3]): 68%; Activity (MDA-MB-231 [4]): 28%; Activity (MDA-MB-231 [5]): >50%; Activity (MDA-MB-231 [6]): 90%
Cc1ccc2[nH]c(=O)ccc2c1,123,> 10000,> 10000,
O=c1ccc2ccccc2[te]1,59,> 10000,> 10000,Ki (Carbonic anhydrase 12 [1]): 8.2 nM; viability at 30 µM (PC-3 [7]): 54%; Activity (PC-3 [8]): 19%; viability at 30 µM (PC-3 [9]): 71%; Activity (PC-3 [10]): 38%; Activity (MDA-MB-231 [6]): 22%; Activity (MDA-MB-231 [11]): 15.9%
Cc1ccc2[se]c(=S)ccc2c1,59.9,> 10000,> 10000,viability at 30 µM (PC-3 [7]): 51%; viability at 30 µM (PC-3 [9]): 79%; Activity (MDA-MB-231 [12]): inactive; Activity (MDA-MB-231 [11]): 61%
S=c1ccc2ccccc2[se]1,39.5,> 10000,> 10000,
O=c1ccc2cccc(Br)c2[nH]1,23.4,> 10000,> 10000,
Oc1ccc2ccccc2n1,,> 10000,> 10000,
Cn1c(=O)ccc2ccccc21,44.6,> 10000,> 10000,Ki (Carbonic anhydrase 12 [13]): 83.5 nM
[Se]=c1ccc2ccccc2[nH]1,54.4,> 10000,> 10000,Activity (PC-3 [14]): inactive; Activity (PC-3 [15]): inactive; Activity (MDA-MB-231 [16]): inactive; Activity (MDA-MB-231 [12]): inactive
O=c1ccc2cccc(Cl)c2[nH]1,23,> 10000,> 10000,
Cc1ccc2[se]c(=O)ccc2c1,56.1,> 10000,> 10000,Ki (Carbonic anhydrase 12 [1]): 7.6 nM
